Measured values from ChEMBL document CHEMBL1137748, “Design, synthesis and characterization of novel 2-(2,4-disubstituted-thiazole-5-yl)-3-aryl-3H-quinazoline-4-one derivatives as inhibitors of NF-kappaB and AP-1 mediated transcription activation and as potential anti-inflammatory agents” (Eur J Med Chem, 2009).

Key:
HEK293 = experiment: Inhibition of NF-kappaB expressed in HEK293 cells assessed as inhibition of TNF-alpha-induced transcriptional activation at 10 uM treated 24 hrs before TNFalpha challenge measured after 20 to 24 hrs by luciferase assay relative to control; type: cell-based
How it was run: (§1)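 HEK/NF-κB cells stably carrying an NF-κB response element driving luciferase. Plated at 5×10^4 cells/well and held 24 h at 37 °C, 5% CO2. Compounds in 0.1% DMSO were added to replicate wells for 24 h, then TNF-α was added and cells were incubated 20–24 h. Bright-Glo lysis/substrate was added and luminescence read. The replicate mean was normalized to the maximal control.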

Rattus norvegicus = experiment: Antiinflammatory activity in Sprague-Dawley rat assessed as protection against carrageenan-induced paw edema at 50 mg/kg, po administered 1 hr before carrageenan challenge measured after 3 hrs relative to control; type: functional
How it was run: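 Sprague-Dawley rats of either sex, 150–250 g, fasted 18 h, n = 4 per group, each group run against a vehicle control. Dosed orally at 50 mg/kg in freshly made 0.2% agar suspension. One hour later, 0.1 ml of 1% carrageenan in saline was injected subplantar into the right hind paw. Paw volume was read by plethysmometer at 3 h. % protection = (control − test)/control × 100.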

[1] = target: Transcription factor Jun (Homo sapiens) (UniProt P05412); experiment: Inhibition of AP1 expressed in HEK293 cells assessed as inhibition of PMA-induced transcriptional activation at 10 uM treated 24 hrs before PMA challenge measured after 20 to 24 hrs by luciferase assay relative to control
Transcription factor Jun (Homo sapiens), sequence (P05412 whole entry): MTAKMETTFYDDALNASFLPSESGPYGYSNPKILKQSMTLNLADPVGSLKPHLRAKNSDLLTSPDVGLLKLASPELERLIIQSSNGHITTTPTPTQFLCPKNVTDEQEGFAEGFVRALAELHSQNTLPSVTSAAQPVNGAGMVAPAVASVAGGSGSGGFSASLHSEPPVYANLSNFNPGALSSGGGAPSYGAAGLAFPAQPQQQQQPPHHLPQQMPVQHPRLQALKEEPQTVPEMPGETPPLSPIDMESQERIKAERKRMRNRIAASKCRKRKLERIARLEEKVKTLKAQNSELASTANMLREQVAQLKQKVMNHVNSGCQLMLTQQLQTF

[2] = Inhibition of NF-kappaB expressed in HEK293 cells assessed as inhibition of TNF-alpha-induced transcriptional activation treated 24 hrs before TNFalpha challenge measured after 20 to 24 hrs by luciferase assay; type: cell-based; how it was run: as §1

**Q.** With `Cc1nc(Nc2ccc(Cl)cc2)sc1-c1nc2ccccc2c(=O)n1-c1ccccc1` as the compound, how does the inhibition (HEK293) read?
**A.** The inhibition was 0%.

**Q.** And the Activity (Rattus norvegicus)?
**A.** Its Activity is 4%.

**Q.** And the inhibition [1]?
**A.** Its inhibition is 0%.

**Q.** For `CC(=O)c1ccc(-n2c(-c3sc(Nc4ccc(Cl)cc4)nc3C)nc3ccccc3c2=O)cc1`, which inhibition (HEK293) is on record?
**A.** The inhibition was 0%.

**Q.** What about the Activity (Rattus norvegicus) of the same compound?
**A.** Its Activity is 13%.

**Q.** What about the inhibition [1] of the same compound?
**A.** Its inhibition is 2%.

**Q.** Which inhibition (HEK293) does the source give for `CC(=O)c1ccc(-n2c(-c3sc(Nc4ccc(Cl)cc4)nc3N)nc3ccccc3c2=O)cc1` here?
**A.** The inhibition was 12%.

**Q.** What about the Activity (Rattus norvegicus) of the same compound?
**A.** Its Activity is 53%.

**Q.** And the inhibition [1]?
**A.** Its inhibition is 2%.

**Q.** What does the source list for `Cc1ccccc1-n1c(-c2sc(Nc3ccccc3)nc2C)nc2ccccc2c1=O`?
**A.** inhibition (HEK293): 21%; Activity (Rattus norvegicus): 42%; inhibition [1]: 60%

**Q.** With `CC(=O)c1ccc(-n2c(-c3sc(Nc4ccccc4)nc3C)nc3ccccc3c2=O)cc1` as the compound, how does the inhibition (HEK293) read?
**A.** The inhibition was 15%.

**Q.** And the inhibition [1]?
**A.** Its inhibition is 7%.

**Q.** For `Cc1ccccc1-n1c(-c2sc(Nc3ccc(Cl)cc3)nc2-c2ccccc2)nc2ccccc2c1=O`, which inhibition (HEK293) is on record?
**A.** The inhibition was 27%.

**Q.** What about the Activity (Rattus norvegicus) of the same compound?
**A.** The Activity was 51%.

**Q.** And the inhibition [1]?
**A.** Its inhibition is 32%.

**Q.** Which Activity (Rattus norvegicus) does the source give for `Cc1ccccc1-n1c(-c2sc(Nc3ccc(Cl)cc3)nc2C)nc2ccccc2c1=O` here?
**A.** The Activity was 45%.

**Q.** Which results are given for `Cc1ccc(Nc2nc(-c3ccccc3)c(-c3nc4ccccc4c(=O)n3-c3ccc(Cl)cc3)s2)cc1`?
**A.** inhibition (HEK293): 0%; inhibition [1]: 0%

**Q.** What does the source list for `CNc1nc(C)c(-c2nc3ccccc3c(=O)n2-c2ccccc2C)s1`?
**A.** inhibition (HEK293): 16%; Activity (Rattus norvegicus): 35%; inhibition [1]: 67%

**Q.** With `CNc1nc(C)c(-c2nc3ccccc3c(=O)n2-c2ccc(C(C)=O)cc2)s1` as the compound, how does the inhibition (HEK293) read?
**A.** Its inhibition is 71%.

**Q.** What about the Activity (Rattus norvegicus) of the same compound?
**A.** The Activity was 42%.

**Q.** And the inhibition [1]?
**A.** The inhibition was 0%.

**Q.** And the IC50 [2]?
**A.** The IC50 was 5.5 µM.

**Q.** What does the source list for `Cc1nc(Nc2ccc(Cl)cc2)sc1-c1nc2ccccc2c(=O)n1-c1ccc(Cl)cc1`?
**A.** inhibition (HEK293): 96%; Activity (Rattus norvegicus): 38%; inhibition [1]: 84%; IC50 [2]: 3.3 µM

**Q.** What does the source list for `Cc1nc(Nc2ccccc2)sc1-c1nc2ccccc2c(=O)n1-c1ccccc1Cl`?
**A.** inhibition (HEK293): 6%; inhibition [1]: 21%

**Q.** What does the source list for `CNc1nc(C)c(-c2nc3ccccc3c(=O)n2-c2cccc(C)c2)s1`?
**A.** inhibition (HEK293): 10%; inhibition [1]: 20%

**Q.** For `COc1ccccc1-n1c(-c2sc(Nc3ccc(Cl)cc3)nc2C)nc2ccccc2c1=O`, which Activity (Rattus norvegicus) is on record?
**A.** Its Activity is 27%.

**Q.** Which inhibition (HEK293) does the source give for `CNc1nc(C)c(-c2nc3ccccc3c(=O)n2-c2ccc(Cl)cc2)s1` here?
**A.** The inhibition was 93%.

**Q.** What about the Activity (Rattus norvegicus) of the same compound?
**A.** The Activity was 71%.

**Q.** And the inhibition [1]?
**A.** Its inhibition is 82%.

**Q.** And the IC50 [2]?
**A.** The IC50 was 3.3 µM.

**Q.** For `Cc1ccc(-n2c(-c3sc(Nc4ccc(Cl)cc4)nc3C)nc3ccccc3c2=O)cc1`, which inhibition (HEK293) is on record?
**A.** Its inhibition is 12%.

**Q.** And the Activity (Rattus norvegicus)?
**A.** The Activity was 37%.

**Q.** And the inhibition [1]?
**A.** Its inhibition is 2%.

**Q.** Which inhibition (HEK293) does the source give for `CNc1nc(-c2ccccc2)c(-c2nc3ccccc3c(=O)n2-c2ccc(C(C)=O)cc2)s1` here?
**A.** Its inhibition is 4%.

**Q.** What about the inhibition [1] of the same compound?
**A.** The inhibition was 15%.

**Q.** For `Cc1nc(Nc2ccccc2)sc1-c1nc2ccccc2c(=O)n1-c1ccccc1`, which inhibition (HEK293) is on record?
**A.** The inhibition was 25%.

**Q.** And the Activity (Rattus norvegicus)?
**A.** The Activity was 12%.

**Q.** And the inhibition [1]?
**A.** Its inhibition is 16%.

**Q.** Which inhibition (HEK293) does the source give for `CC(=O)c1ccc(-n2c(-c3sc(Nc4ccc(Cl)cc4)nc3-c3ccccc3)nc3ccccc3c2=O)cc1` here?
**A.** Its inhibition is 0%.

**Q.** What about the Activity (Rattus norvegicus) of the same compound?
**A.** The Activity was 23%.

**Q.** And the inhibition [1]?
**A.** Its inhibition is 31%.

**Q.** Which inhibition (HEK293) does the source give for `Nc1nc(Nc2ccc(Cl)cc2)sc1-c1nc2ccccc2c(=O)n1-c1ccc(Cl)cc1` here?
**A.** Its inhibition is 0%.

**Q.** And the Activity (Rattus norvegicus)?
**A.** Its Activity is 37%.

**Q.** And the inhibition [1]?
**A.** Its inhibition is 0%.

**Q.** With `COc1ccc(-n2c(-c3sc(Nc4ccc(Cl)cc4)nc3C)nc3ccccc3c2=O)cc1` as the compound, how does the inhibition (HEK293) read?
**A.** The inhibition was 0%.

**Q.** What about the Activity (Rattus norvegicus) of the same compound?
**A.** Its Activity is 5%.

**Q.** And the inhibition [1]?
**A.** The inhibition was 0%.

**Q.** For `O=c1c2ccccc2nc(-c2sc(Nc3ccc(Cl)cc3)nc2-c2ccccc2)n1-c1ccccc1`, which inhibition (HEK293) is on record?
**A.** Its inhibition is 0%.

**Q.** And the inhibition [1]?
**A.** Its inhibition is 27%.

**Q.** What does the source list for `Cc1nc(Nc2ccccc2)sc1-c1nc2ccccc2c(=O)n1-c1ccc(Cl)cc1`?
**A.** inhibition (HEK293): 79%; Activity (Rattus norvegicus): 72%; inhibition [1]: 9%; IC50 [2]: 5.5 µM

**Q.** With `O=c1c2ccccc2nc(-c2sc(Nc3ccc(Cl)cc3)nc2-c2ccccc2)n1-c1ccccc1Cl` as the compound, how does the inhibition (HEK293) read?
**A.** Its inhibition is 24%.

**Q.** What about the Activity (Rattus norvegicus) of the same compound?
**A.** Its Activity is 61%.

**Q.** And the inhibition [1]?
**A.** Its inhibition is 0%.

**Q.** For `Cc1nc(Nc2ccc(Cl)cc2)sc1-c1nc2ccccc2c(=O)n1-c1ccccc1Cl`, which inhibition (HEK293) is on record?
**A.** Its inhibition is 60%.

**Q.** What about the Activity (Rattus norvegicus) of the same compound?
**A.** The Activity was 58%.

**Q.** And the inhibition [1]?
**A.** The inhibition was 21%.

**Q.** Which results are given for `Cc1cccc(-n2c(-c3sc(Nc4ccc(Cl)cc4)nc3C)nc3ccccc3c2=O)c1`?
**A.** inhibition (HEK293): 2%; inhibition [1]: 39%
